Columns and labels:
[1] = target: 3-(3-hydroxydecanoyloxy)decanoate synthase (Pseudomonas aeruginosa (strain ATCC 15692 / PAO1 / 1C / PRS 101 / LMG12228)) (UniProt Q51559); experiment: Modulation of Pseudomonas aeruginosa lacZ-fused rhlA expressed in Escherichia coli DH5alpha co-expressing Ptac-rhlR assessed as C4-AHL-induced effect at 0.40 mM after 4 hrs by beta-galactosidase assay relative to control
Summary of the method: (§1)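 rhl reporter: E. coli DH5α carrying pECP61.5 (Ptac-rhlR, PrhlA-lacZ) was grown overnight in LB with ampicillin (100 μg/ml) only, then diluted to OD600 0.150. It was induced with 1 mM IPTG, and 2 μM C4-HSL plus compound or DMSO were added at OD600 1.0. Cultures were shaken 4 h at 37 °C. β-Galactosidase activity was read in Miller units as % of the solvent sample. Triplicates per biological replicate, at least two repeats; paired two-tailed t-test.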

[2] = target: T1, Acyl-homoserine-lactone synthase (Pseudomonas aeruginosa (strain ATCC 15692 / PAO1 / 1C / PRS 101 / LMG12228)) (UniProt P33883); experiment: Modulation of Pseudomonas aeruginosa lacZ-fused lasI expressed in Escherichia coli DH5alpha co-expressing pBAD-lasR assessed as 3-oxo-C12-AHL-induced effect at 0.20 mM after 3 hrs by beta-galactosidase assay relative to control
T1 sequence (whole entry): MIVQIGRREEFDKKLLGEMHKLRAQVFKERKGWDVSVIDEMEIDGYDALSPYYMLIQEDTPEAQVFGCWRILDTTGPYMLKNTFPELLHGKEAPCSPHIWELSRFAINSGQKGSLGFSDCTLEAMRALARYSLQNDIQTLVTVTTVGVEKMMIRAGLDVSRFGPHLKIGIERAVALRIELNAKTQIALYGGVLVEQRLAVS
Summary of the method: (§2)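 E. coli DH5α carrying pSC11 (PlasI-lacZ translational fusion) and pJN105L (PBAD-lasR) was grown overnight in LB with ampicillin (100 μg/ml) and gentamicin (15 μg/ml), then diluted to OD600 0.150. Arabinose (0.2% w/v), 3-oxo-C12-AHL (2 μM) and test compound or DMSO were added. Cultures were shaken 3 h at 37 °C. β-Galactosidase activity was read in Miller units and expressed as % of the solvent sample. Triplicates per biological replicate, repeated at least twice; paired two-tailed t-test.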

[3] = target: T1, Acyl-homoserine-lactone synthase (Pseudomonas aeruginosa (strain ATCC 15692 / PAO1 / 1C / PRS 101 / LMG12228)); experiment: Modulation of Pseudomonas aeruginosa lacZ-fused lasI expressed in Escherichia coli DH5alpha co-expressing pBAD-lasR assessed as 3-oxo-C12-AHL-induced effect at 0.60 mM after 3 hrs by beta-galactosidase assay relative to control; summary of the method: as §2
[4] = target: 3-(3-hydroxydecanoyloxy)decanoate synthase (Pseudomonas aeruginosa (strain ATCC 15692 / PAO1 / 1C / PRS 101 / LMG12228)) (UniProt Q51559); experiment: Modulation of Pseudomonas aeruginosa lacZ-fused rhlA expressed in Escherichia coli DH5alpha co-expressing Ptac-rhlR assessed as C4-AHL-induced effect at 0.80 mM after 4 hrs by beta-galactosidase assay relative to control
Summary of the method: (§3)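 E. coli DH5α carrying pECP61.5 (Ptac-rhlR, PrhlA-lacZ), grown overnight in LB with ampicillin 100 μg/ml and diluted to OD600 0.150. At OD600 1.0, 1 mM IPTG, 2 μM C4-HSL and compound or DMSO were added. Cultures were shaken 4 h at 37 °C, then β-galactosidase was read in Miller units. Activity is % of solvent sample, from triplicates per biological replicate, with at least two repeats.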

[5] = target: 3-(3-hydroxydecanoyloxy)decanoate synthase (Pseudomonas aeruginosa (strain ATCC 15692 / PAO1 / 1C / PRS 101 / LMG12228)) (UniProt Q51559); experiment: Modulation of Pseudomonas aeruginosa lacZ-fused rhlA expressed in Escherichia coli DH5alpha co-expressing Ptac-rhlR assessed as C4-AHL-induced effect at 0.20 mM after 4 hrs by beta-galactosidase assay relative to control; summary of the method: as §1
[6] = target: T1, Acyl-homoserine-lactone synthase (Pseudomonas aeruginosa (strain ATCC 15692 / PAO1 / 1C / PRS 101 / LMG12228)); experiment: Modulation of Pseudomonas aeruginosa lacZ-fused lasI expressed in Escherichia coli DH5alpha co-expressing pBAD-lasR assessed as 3-oxo-C12-AHL-induced effect at 0.40 mM after 3 hrs by beta-galactosidase assay relative to control; summary of the method: as §2
[7] = target: T1, Acyl-homoserine-lactone synthase (Pseudomonas aeruginosa (strain ATCC 15692 / PAO1 / 1C / PRS 101 / LMG12228)); experiment: Modulation of Pseudomonas aeruginosa lacZ-fused lasI expressed in Escherichia coli DH5alpha co-expressing pBAD-lasR assessed as 3-oxo-C12-AHL-induced effect at 0.80 mM after 3 hrs by beta-galactosidase assay relative to control; summary of the method: as §2
[8] = target: 3-(3-hydroxydecanoyloxy)decanoate synthase (Pseudomonas aeruginosa (strain ATCC 15692 / PAO1 / 1C / PRS 101 / LMG12228)) (UniProt Q51559); experiment: Modulation of Pseudomonas aeruginosa lacZ-fused rhlA expressed in Escherichia coli DH5alpha co-expressing Ptac-rhlR assessed as C4-AHL-induced effect at 0.60 mM after 4 hrs by beta-galactosidase assay relative to control; summary of the method: as §3
[9] = target: T2, Transcriptional activator protein LasR (Pseudomonas aeruginosa (strain ATCC 15692 / PAO1 / 1C / PRS 101 / LMG12228), UniProt P25084); experiment: Inhibition of Pseudomonas aeruginosa LasR
T2 sequence (P25084 whole entry): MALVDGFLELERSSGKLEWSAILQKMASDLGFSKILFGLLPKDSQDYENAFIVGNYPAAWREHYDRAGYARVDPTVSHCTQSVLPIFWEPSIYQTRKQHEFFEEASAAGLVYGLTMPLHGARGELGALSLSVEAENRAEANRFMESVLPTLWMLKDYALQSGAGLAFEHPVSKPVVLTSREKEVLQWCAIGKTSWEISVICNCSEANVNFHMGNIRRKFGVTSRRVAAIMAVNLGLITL

[10] = target: 3-(3-hydroxydecanoyloxy)decanoate synthase (Pseudomonas aeruginosa (strain ATCC 15692 / PAO1 / 1C / PRS 101 / LMG12228)) (UniProt Q51559); experiment: Modulation of Pseudomonas aeruginosa lacZ-fused rhlA expressed in Escherichia coli DH5alpha co-expressing Ptac-rhlR assessed as C4-AHL-induced effect at 0.66 mM after 4 hrs by beta-galactosidase assay relative to control; summary of the method: as §3
[11] = target: T1, Acyl-homoserine-lactone synthase (Pseudomonas aeruginosa (strain ATCC 15692 / PAO1 / 1C / PRS 101 / LMG12228)); experiment: Modulation of Pseudomonas aeruginosa lacZ-fused lasI expressed in Escherichia coli DH5alpha co-expressing pBAD-lasR assessed as 3-oxo-C12-AHL-induced effect at 0.33 mM after 3 hrs by beta-galactosidase assay relative to control; summary of the method: as §2
[12] = target: T1, Acyl-homoserine-lactone synthase (Pseudomonas aeruginosa (strain ATCC 15692 / PAO1 / 1C / PRS 101 / LMG12228)); experiment: Modulation of Pseudomonas aeruginosa lacZ-fused lasI expressed in Escherichia coli DH5alpha co-expressing pBAD-lasR assessed as 3-oxo-C12-AHL-induced effect at 0.50 mM after 3 hrs by beta-galactosidase assay relative to control; summary of the method: as §2
[13] = target: 3-(3-hydroxydecanoyloxy)decanoate synthase (Pseudomonas aeruginosa (strain ATCC 15692 / PAO1 / 1C / PRS 101 / LMG12228)) (UniProt Q51559); experiment: Modulation of Pseudomonas aeruginosa lacZ-fused rhlA expressed in Escherichia coli DH5alpha co-expressing Ptac-rhlR assessed as C4-AHL-induced effect at 0.50 mM after 4 hrs by beta-galactosidase assay relative to control; summary of the method: as §1
[14] = target: 3-(3-hydroxydecanoyloxy)decanoate synthase (Pseudomonas aeruginosa (strain ATCC 15692 / PAO1 / 1C / PRS 101 / LMG12228)) (UniProt Q51559); experiment: Modulation of Pseudomonas aeruginosa lacZ-fused rhlA expressed in Escherichia coli DH5alpha co-expressing Ptac-rhlR assessed as C4-AHL-induced effect at 0.33 mM after 4 hrs by beta-galactosidase assay relative to control; summary of the method: as §1
[15] = target: T1, Acyl-homoserine-lactone synthase (Pseudomonas aeruginosa (strain ATCC 15692 / PAO1 / 1C / PRS 101 / LMG12228)); experiment: Modulation of Pseudomonas aeruginosa lacZ-fused lasI expressed in Escherichia coli DH5alpha co-expressing pBAD-lasR assessed as 3-oxo-C12-AHL-induced effect at 0.17 mM after 3 hrs by beta-galactosidase assay relative to control; summary of the method: as §2
[16] = target: T1, Acyl-homoserine-lactone synthase (Pseudomonas aeruginosa (strain ATCC 15692 / PAO1 / 1C / PRS 101 / LMG12228)); experiment: Modulation of Pseudomonas aeruginosa lacZ-fused lasI expressed in Escherichia coli DH5alpha co-expressing pBAD-lasR assessed as 3-oxo-C12-AHL-induced effect at 0.66 mM after 3 hrs by beta-galactosidase assay relative to control; summary of the method: as §2
[17] = target: 3-(3-hydroxydecanoyloxy)decanoate synthase (Pseudomonas aeruginosa (strain ATCC 15692 / PAO1 / 1C / PRS 101 / LMG12228)) (UniProt Q51559); experiment: Modulation of Pseudomonas aeruginosa lacZ-fused rhlA expressed in Escherichia coli DH5alpha co-expressing Ptac-rhlR assessed as C4-AHL-induced effect at 0.17 mM after 4 hrs by beta-galactosidase assay relative to control; summary of the method: as §1

**Q.** How did the Activity [1] turn out when `CCCCCCSC[C@H]1NC(O)[C@H](O)[C@@H]1O` (mixture of isomers) was run?
**A.** Its Activity is 105%.

**Q.** What about the Activity [2] of the same molecule?
**A.** The Activity was 84%.

**Q.** What about the Activity [3] of the same molecule?
**A.** Its Activity is 51%.

**Q.** What about the Activity [4] of the same molecule?
**A.** Its Activity is 116%.

**Q.** What about the Activity [5] of the same molecule?
**A.** The Activity was 94%.

**Q.** And the Activity [6]?
**A.** The Activity was 68%.

**Q.** And the Activity [7]?
**A.** Its Activity is 42%.

**Q.** What about the Activity [8] of the same molecule?
**A.** Its Activity is 109%.

**Q.** For `CCCCCCCCCCCC(=O)N[C@H]1CCOC1=O`, which IC50 [9] is on record?
**A.** Its IC50 is 40 nM.

**Q.** Which results are given for `CCCCCCCCCCCCSC[C@@H]1CCC(O)N1` (mixture of isomers)?
**A.** Activity [10]: 96%; Activity [11]: 56%; Activity [12]: 45%; Activity [13]: 91%; Activity [14]: 93%; Activity [15]: 72%; Activity [16]: 34%; Activity [17]: 98%

Reference: ChEMBL document CHEMBL1817556, “Substituted lactam and cyclic azahemiacetals modulate Pseudomonas aeruginosa quorum sensing” (Bioorg Med Chem, 2011)
